# Test results: the M2OR odorant receptor database
# How the values were obtained:
# Conditions in all cases: stereoisomer not certain
# [1] = target: OR6N1 (Homo sapiens) (UniProt Q8NGY5)
# Method in brief: (§1)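 Whether a receptor–molecule pair is responsive (active) rests on the original authors' judgment that its measured signal was statistically different from baseline. Pairs without that judgment are non-responsive (inactive). Sources used varied assay methods, commonly transient luciferase assays in mammalian cell lines.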
# [2] = target: OR6N2 (Homo sapiens) (UniProt Q8NGY6)
# Method in brief: as §1
# [3] = target: T1, OR6P1 (Homo sapiens) (UniProt Q8NGX9)
# T1 sequence (whole entry): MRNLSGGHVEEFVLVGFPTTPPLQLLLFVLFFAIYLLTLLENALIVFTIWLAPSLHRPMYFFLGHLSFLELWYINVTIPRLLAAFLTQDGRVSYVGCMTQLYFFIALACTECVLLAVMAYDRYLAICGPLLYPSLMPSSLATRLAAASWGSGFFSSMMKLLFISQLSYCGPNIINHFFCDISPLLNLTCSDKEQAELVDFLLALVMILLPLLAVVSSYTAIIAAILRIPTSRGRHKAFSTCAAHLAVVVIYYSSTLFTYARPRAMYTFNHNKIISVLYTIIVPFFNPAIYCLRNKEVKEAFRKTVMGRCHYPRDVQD
# Method in brief: as §1
# [4] = target: OR6Q1 (Homo sapiens) (UniProt Q8NGQ2)
# Method in brief: as §1
# [5] = target: OR6S1 (Homo sapiens) (UniProt Q8NH40)
# Method in brief: as §1
# [6] = target: OR6T1 (Homo sapiens) (UniProt Q8NGN1)
# Method in brief: as §1
# [7] = target: OR6V1 (Homo sapiens) (UniProt Q8N148)
# Method in brief: as §1
# [8] = target: OR6X1 (Homo sapiens) (UniProt Q8NH79)
# Method in brief: as §1
# [9] = target: OR6Y1 (Homo sapiens) (UniProt Q8NGX8)
# Method in brief: as §1
# [10] = target: OR7A10 (Homo sapiens) (UniProt O76100)
# Method in brief: as §1
# [11] = target: OR7A17 (Homo sapiens) (UniProt O14581)
# Method in brief: as §1
# [12] = target: OR7A5 (Homo sapiens) (UniProt Q15622)
# Method in brief: as §1
# [13] = target: OR7C1 (Homo sapiens) (UniProt O76099)
# Method in brief: as §1
# [14] = target: OR7C2 (Homo sapiens) (UniProt O60412)
# Method in brief: as §1
# [15] = target: OR7D2 (Homo sapiens) (UniProt Q96RA2)
# Method in brief: as §1
# [16] = tested on: OR6M1 T276K
# Method in brief: as §1
# [17] = tested on: OR6S1 T42I V156I
# Method in brief: as §1
# [18] = tested on: OR6T1 N2D
# Method in brief: as §1
# [19] = tested on: OR7A5 M81I
# Method in brief: as §1
# [20] = tested on: OR7C1 V126I E171K
# Method in brief: as §1
# 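Further: active if original authors judged signal statistically different from baseline.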
# Chain of OR6N2 (Homo sapiens) (Q8NGY6 whole entry): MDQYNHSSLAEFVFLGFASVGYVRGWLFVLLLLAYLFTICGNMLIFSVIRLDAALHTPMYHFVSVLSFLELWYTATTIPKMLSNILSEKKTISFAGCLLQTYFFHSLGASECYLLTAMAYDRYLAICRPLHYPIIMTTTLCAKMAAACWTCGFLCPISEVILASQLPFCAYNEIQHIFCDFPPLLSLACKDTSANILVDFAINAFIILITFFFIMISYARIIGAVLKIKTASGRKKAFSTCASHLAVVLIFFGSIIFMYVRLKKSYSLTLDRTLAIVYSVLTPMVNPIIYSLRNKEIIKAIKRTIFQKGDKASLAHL
# Chain of OR6Q1 (Homo sapiens) (Q8NGQ2 whole entry): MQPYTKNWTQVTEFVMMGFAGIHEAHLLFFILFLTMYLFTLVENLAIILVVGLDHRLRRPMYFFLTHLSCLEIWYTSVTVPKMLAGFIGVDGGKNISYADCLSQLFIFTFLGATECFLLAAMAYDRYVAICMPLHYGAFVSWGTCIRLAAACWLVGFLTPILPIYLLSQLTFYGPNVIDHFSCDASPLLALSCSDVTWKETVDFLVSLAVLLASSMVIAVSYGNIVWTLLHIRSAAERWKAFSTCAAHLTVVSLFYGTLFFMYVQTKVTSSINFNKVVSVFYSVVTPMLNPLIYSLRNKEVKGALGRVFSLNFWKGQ
# Chain of OR6S1 (Homo sapiens) (Q8NH40 whole entry): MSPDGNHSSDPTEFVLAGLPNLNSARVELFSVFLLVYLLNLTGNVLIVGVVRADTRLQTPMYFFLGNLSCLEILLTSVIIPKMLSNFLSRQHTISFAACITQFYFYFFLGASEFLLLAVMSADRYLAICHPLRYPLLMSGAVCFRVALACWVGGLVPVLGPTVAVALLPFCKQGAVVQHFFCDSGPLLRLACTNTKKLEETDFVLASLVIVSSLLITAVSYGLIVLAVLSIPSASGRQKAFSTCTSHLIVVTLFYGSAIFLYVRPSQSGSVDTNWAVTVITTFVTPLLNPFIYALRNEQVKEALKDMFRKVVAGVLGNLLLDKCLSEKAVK
# Chain of OR7A10 (Homo sapiens) (O76100 whole entry): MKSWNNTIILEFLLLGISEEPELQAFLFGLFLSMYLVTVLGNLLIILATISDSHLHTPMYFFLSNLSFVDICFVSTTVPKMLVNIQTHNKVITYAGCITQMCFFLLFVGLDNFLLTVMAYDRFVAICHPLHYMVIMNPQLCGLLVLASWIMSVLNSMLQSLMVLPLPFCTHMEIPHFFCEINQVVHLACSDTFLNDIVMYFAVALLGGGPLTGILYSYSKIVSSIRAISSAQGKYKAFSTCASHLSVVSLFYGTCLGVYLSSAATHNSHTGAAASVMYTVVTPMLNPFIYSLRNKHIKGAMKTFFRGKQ
# Chain of OR7C2 (Homo sapiens) (O60412 whole entry): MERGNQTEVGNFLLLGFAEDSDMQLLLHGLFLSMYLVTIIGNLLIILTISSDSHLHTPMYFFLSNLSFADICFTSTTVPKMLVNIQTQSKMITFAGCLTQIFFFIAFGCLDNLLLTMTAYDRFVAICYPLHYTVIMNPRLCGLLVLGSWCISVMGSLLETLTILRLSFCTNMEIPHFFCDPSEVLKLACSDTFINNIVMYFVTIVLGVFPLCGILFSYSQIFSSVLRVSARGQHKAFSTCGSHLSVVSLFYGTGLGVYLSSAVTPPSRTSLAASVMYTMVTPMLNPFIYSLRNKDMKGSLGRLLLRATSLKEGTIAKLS
# Chain of OR7C1 (Homo sapiens) (O76099 whole entry): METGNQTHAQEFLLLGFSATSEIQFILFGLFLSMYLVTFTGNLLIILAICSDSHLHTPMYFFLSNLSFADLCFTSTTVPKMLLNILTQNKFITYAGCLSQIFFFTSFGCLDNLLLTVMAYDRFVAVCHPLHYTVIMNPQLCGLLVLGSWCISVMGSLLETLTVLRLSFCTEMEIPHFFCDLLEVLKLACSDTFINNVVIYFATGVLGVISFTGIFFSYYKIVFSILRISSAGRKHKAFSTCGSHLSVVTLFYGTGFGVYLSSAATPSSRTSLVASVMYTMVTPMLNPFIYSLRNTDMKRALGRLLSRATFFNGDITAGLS
# Chain of OR6N1 (Homo sapiens) (Q8NGY5 whole entry): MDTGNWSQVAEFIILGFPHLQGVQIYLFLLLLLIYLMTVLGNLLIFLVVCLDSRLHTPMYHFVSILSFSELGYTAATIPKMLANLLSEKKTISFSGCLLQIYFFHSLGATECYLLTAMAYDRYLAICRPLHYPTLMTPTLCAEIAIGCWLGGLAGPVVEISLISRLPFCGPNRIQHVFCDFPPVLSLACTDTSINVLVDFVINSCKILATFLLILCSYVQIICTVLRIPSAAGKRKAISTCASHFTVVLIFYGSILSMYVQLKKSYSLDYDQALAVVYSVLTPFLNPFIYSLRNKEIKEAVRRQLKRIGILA
# Chain of OR6V1 (Homo sapiens) (Q8N148 whole entry): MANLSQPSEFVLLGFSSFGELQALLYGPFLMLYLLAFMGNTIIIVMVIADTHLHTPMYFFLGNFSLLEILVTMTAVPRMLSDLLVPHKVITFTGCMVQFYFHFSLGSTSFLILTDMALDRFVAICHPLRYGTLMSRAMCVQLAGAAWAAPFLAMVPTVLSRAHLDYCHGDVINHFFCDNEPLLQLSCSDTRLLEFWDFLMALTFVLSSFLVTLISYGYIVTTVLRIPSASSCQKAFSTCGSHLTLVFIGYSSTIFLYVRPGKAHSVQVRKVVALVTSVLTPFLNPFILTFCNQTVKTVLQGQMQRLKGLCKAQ
# Chain of OR6T1 (Homo sapiens) (Q8NGN1 whole entry): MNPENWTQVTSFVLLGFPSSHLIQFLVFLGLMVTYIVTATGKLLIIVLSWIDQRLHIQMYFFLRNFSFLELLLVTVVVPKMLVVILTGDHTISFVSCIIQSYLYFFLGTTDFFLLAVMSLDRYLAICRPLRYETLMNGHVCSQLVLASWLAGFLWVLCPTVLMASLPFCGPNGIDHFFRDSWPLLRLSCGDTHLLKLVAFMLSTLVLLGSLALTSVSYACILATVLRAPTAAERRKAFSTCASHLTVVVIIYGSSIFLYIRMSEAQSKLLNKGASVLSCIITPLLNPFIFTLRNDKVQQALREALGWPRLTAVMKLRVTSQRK
# Chain of OR7A17 (Homo sapiens) (O14581 whole entry): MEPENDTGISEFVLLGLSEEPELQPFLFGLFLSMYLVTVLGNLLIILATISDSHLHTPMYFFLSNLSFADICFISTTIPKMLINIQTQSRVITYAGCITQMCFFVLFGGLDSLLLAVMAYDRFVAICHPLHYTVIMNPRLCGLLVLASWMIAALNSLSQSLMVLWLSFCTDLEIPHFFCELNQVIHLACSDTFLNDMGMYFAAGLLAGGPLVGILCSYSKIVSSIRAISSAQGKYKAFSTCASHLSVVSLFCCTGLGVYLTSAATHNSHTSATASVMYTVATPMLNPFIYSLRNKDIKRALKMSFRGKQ
# Chain of OR6X1 (Homo sapiens) (Q8NH79 whole entry): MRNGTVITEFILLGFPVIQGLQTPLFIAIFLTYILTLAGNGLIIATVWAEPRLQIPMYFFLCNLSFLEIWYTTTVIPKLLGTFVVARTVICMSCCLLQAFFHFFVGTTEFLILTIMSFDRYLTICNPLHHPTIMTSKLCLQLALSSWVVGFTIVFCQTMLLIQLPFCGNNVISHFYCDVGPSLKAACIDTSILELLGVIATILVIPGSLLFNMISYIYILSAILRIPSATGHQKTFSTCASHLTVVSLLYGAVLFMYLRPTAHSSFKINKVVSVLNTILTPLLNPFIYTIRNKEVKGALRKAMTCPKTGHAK
# Chain of OR7D2 (Homo sapiens) (Q96RA2 whole entry): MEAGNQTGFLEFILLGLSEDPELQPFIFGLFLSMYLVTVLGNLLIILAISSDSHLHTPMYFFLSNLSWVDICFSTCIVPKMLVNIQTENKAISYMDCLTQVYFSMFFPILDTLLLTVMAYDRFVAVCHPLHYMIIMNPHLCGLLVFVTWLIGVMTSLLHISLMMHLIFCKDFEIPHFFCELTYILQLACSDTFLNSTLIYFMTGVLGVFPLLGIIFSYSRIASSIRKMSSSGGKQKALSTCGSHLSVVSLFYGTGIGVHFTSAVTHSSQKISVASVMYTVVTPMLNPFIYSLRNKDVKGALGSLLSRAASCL
# Chain of OR6Y1 (Homo sapiens) (Q8NGX8 whole entry): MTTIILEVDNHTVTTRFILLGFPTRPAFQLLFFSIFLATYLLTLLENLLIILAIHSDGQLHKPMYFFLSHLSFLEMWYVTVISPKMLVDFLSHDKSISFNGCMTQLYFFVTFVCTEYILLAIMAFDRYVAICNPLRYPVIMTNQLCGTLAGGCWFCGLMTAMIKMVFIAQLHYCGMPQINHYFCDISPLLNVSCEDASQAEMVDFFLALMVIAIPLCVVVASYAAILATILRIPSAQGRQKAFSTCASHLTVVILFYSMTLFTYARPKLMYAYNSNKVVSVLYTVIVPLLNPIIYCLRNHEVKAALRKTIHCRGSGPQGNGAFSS
# Chain of OR7A5 (Homo sapiens) (Q15622 whole entry): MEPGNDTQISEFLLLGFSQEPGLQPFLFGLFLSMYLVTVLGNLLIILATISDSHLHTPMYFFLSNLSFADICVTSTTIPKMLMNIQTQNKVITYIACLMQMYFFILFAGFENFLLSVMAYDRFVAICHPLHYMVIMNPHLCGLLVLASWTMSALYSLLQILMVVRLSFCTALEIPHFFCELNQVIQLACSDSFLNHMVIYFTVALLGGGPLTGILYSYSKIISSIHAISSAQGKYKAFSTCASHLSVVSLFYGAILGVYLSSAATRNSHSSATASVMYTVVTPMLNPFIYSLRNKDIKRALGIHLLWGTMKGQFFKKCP
# Chain of OR6M1 T276K (as listed by the source, stated change not applied): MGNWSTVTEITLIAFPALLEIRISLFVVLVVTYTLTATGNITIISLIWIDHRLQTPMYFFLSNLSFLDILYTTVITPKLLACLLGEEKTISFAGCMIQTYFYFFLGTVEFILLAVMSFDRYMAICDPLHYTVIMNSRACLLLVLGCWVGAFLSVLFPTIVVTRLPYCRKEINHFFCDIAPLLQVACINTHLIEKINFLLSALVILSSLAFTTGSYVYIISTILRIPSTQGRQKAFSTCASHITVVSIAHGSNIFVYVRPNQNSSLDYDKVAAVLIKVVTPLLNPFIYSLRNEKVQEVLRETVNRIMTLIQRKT
# Chain of OR7A5 M81I (as listed by the source, stated change not applied): as the sequence (Q15622 whole entry) above, with M81I counted along it
# Chain of OR6T1 N2D (as listed by the source): as the sequence (Q8NGN1 whole entry) above, with N2D counted along it
Compound,odorant receptor agonist call [1],odorant receptor agonist call [2],odorant receptor agonist call [3],odorant receptor agonist call [4],odorant receptor agonist call [5],odorant receptor agonist call [6],odorant receptor agonist call [7],odorant receptor agonist call [8],odorant receptor agonist call [9],odorant receptor agonist call [10],odorant receptor agonist call [11],odorant receptor agonist call [12],odorant receptor agonist call [13],odorant receptor agonist call [14],odorant receptor agonist call [15],odorant receptor agonist call [16],odorant receptor agonist call [17],odorant receptor agonist call [18],odorant receptor agonist call [19],odorant receptor agonist call [20]
Cc1c([N+](=O)[O-])c(C)c([N+](=O)[O-])c(C(C)(C)C)c1[N+](=O)[O-],inactive,inactive,inactive,inactive,inactive,inactive,inactive,inactive,inactive,inactive,inactive,inactive,inactive,inactive,inactive,,,,,
C=CCOC(=O)Cc1ccccc1,inactive,inactive,inactive,inactive,inactive,inactive,inactive,inactive,inactive,inactive,inactive,inactive,inactive,inactive,inactive,inactive,inactive,inactive,inactive,inactive
COc1ccc(C=O)cc1,,,active,,,,,,,,,,,,,,,,,
